# From PubChem
# Compounds with a hit are over-represented: about 3.3% of the library has one in this group of screens.
# ABHD4 inh: ABHD4 inhibitors, primary screen, biochemical, fluorescence polarization, mouse; purified mABHD4, FP-Rh probe fluorescence polarization; inhibition, % at 8.92 µM; (Lyso)-N-acylphosphatidylethanolamine lipase (Mus musculus), Q8VD66; hit rate 0.54% among 370,000;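 active means inhibition exceeding the mean over every tested compound plus 3 SD, cut at about 30% in these data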;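 further: 0% = plate median of compound wells and 100% = S159A mutant with DMSO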
#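 System: mouse ABHD4 enzyme, wild type / Medium: HEPES pH 7.0, NaCl, Pluronic buffer / Reagent: FP-Rh activity-based fluorescent probe / Control set: S159A mutant high control, sample median low control / Detection: fluorescence polarization with parallel and perpendicular emission, 525/598 nm / Schedule: 45 min + 60 min at 25 °C / Compound dosing: 8.92 µM, single dose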
# PRMT1 inh: PRMT1 methyltransferase inhibitors, primary screen, biochemical, fluorescence polarization | Protein arginine N-methyltransferase 1 (Homo sapiens), Q99873 | recombinant PRMT1, activity-based probe fluorescence polarization | inhibition, % at 2.79 µM | hit rate 1.3% among 370,000;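 active means inhibition above about 21% made by adding two undisclosed values, limit read from the data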
# SIAE primary: human SIAE inhibitors, primary screen, biochemical, fluorescence polarization, FP-Rh probe, 1536-well HTS; Sialate O-acetylesterase (Homo sapiens), Q9HAT2; SIAE FP-Rh probe binding; inhibition, % at 9.66 µM; hit rate 0.69% among 370,000; AID 1053197, 2014;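 active means inhibition above a cutoff: mean of compounds within the control limits plus 3 SD of those, cut at about 17% in these data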;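 further: 0% = plate median of compound wells and 100% = probe without SIAE protein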
# Target sequence (Q9HAT2 whole entry, looked up): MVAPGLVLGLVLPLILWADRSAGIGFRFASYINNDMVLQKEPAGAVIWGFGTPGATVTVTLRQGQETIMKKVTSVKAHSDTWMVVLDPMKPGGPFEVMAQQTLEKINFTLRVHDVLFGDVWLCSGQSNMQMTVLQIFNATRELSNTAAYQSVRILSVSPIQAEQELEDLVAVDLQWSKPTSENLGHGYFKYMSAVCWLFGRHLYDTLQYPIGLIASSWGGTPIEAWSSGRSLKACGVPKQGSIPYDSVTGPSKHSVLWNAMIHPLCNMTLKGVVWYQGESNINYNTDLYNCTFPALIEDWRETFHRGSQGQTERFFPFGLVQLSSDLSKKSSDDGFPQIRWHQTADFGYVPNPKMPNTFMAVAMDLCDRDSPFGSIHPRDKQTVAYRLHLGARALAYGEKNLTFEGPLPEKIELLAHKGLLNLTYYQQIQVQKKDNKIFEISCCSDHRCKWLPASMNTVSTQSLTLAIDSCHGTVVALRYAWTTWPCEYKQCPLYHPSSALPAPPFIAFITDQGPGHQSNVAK
# rCAG RNA binder: binders of r(CAG) RNA repeats, primary screen, biochemical, fluorescence | r(CAG) RNA repeat, TO-PRO-1 dye displacement fluorescence | inhibition, % at 3 µM | hit rate 1.3% among 370,000 | AID 651821, 2012;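 active means inhibition above the plate cutoff, the mean of all test compounds on that plate plus 3 SD, cut at about 35% in these data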;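 further: 0% = DMSO alone and 100% = 100 µM mitoxantrone as full dye displacement; higher means more dye released from RNA so lower well fluorescence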
# TCR CD3 inh: inhibitors of human TCR-CD3 interaction, primary screen, biochemical, fluorescence, TAMRA-labeled TCR probe | hit rate 0.37% among 360,000 | T-cell receptor (TCR) | inhibition, % at 9.4 µM; in the data active means inhibition above about 19%;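 further: recombinant mutant TCR 2C K166C tagged with TAMRA read by polarization; 0% = receptor in buffer alone and 100% = receptor with positive control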
# * = called active by the depositor; / = no result shown.
SMILES,ABHD4 inh,PRMT1 inh,SIAE primary,rCAG RNA binder,TCR CD3 inh
Nc1ccn([C@@H]2O[C@H](C(=O)N[C@H](Cc3ccccc3)C(=O)NCc3cccc4c3OCO4)[C@@H](O)[C@H]2O)c(=O)n1,-1,-1,7,1,2
COc1ccc(NC(=O)/C(Cl)=C(/Cl)S(=O)(=O)Cc2ccccc2)cn1,-14,24*,4,-2,-7
Cc1ccc(NC(=O)c2ccc(=O)[nH]n2)cc1S(=O)(=O)Nc1ccc(SC(F)F)cc1,-60,46*,-59,33,11
Cc1c(NC(=O)C2CCCN(S(=O)(=O)c3ccc(Br)s3)C2)c(=O)n(-c2ccccc2)n1C (stereo unspecified),0,-7,3,1,/
Cc1cc(C)cc(C(=O)OCCCN(C)C2CN(Cc3cn(Cc4ccc([N+](=O)[O-])cc4)nn3)S(=O)(=O)C2)c1 (stereo unspecified),0,-1,2,7,/
NC(=O)[C@@H]1CCCCNc2c(I)cc([N+](=O)[O-])cc2C(=O)N[C@@H](CCC(=O)O)C(=O)N[C@@H](CO)C(=O)N1,15,4,-4,46*,5
CN(C)S(=O)(=O)c1cccc(C(=O)N/N=C\c2cccc(C#N)c2)c1,4,-4,2,1,/
O=C(COc1ccccc1)NC1C(=O)N2C(C(=O)O)=C(Cl)CSC12 (stereo unspecified),11,24*,6,5,11
O=C(O)c1cccc(N/N=C/c2ccc(-c3ccccc3)cc2)c1,8,-1,4,33,2
COc1cc(/C=C2/N=C(c3ccccc3)OC2=O)c(F)cc1OCc1ccccc1,16,0,-8,40*,2
Fc1ccccc1C1CC(c2ccco2)=Nc2ccccc2S1 (stereo unspecified),-4,71*,-1,11,-9
CCOC(=O)N1CCC(NC(=O)C2CCN(C(=O)N3CC(C)Oc4ccc(C)cc43)CC2)CC1 (stereo unspecified),-5,-2,-8,-9,4
CC1(C(=O)NS(=O)(=O)c2ccccc2)CCN1C(=O)C1(c2ccc(Cl)cc2)CCC1 (stereo unspecified),1,5,-1,27,-5
COc1cc(/C=C(/C#N)c2nc3ccccc3[nH]2)ccc1OCc1ccc(C(=O)O)o1,15,1,-21,40*,9
C/C=C/C=C/C(=O)N1CC2(CC(c3cccc(NC(=O)CCCCC)c3)=NO2)C[C@H]1C(N)=O (stereo partly specified),-6,21*,-6,7,4
CC(C)C[C@H]1COc2cccc(F)c2S(=O)(=O)N1Cc1cn(Cc2ccc(F)cc2)nn1,-13,1,-4,-2,/
O=C1CSC(=S)N1N=C1CCCCCC1,6,23*,-3,7,8
Cc1ccc(OCC(=O)NC(=S)Nc2ccc(Br)cn2)cc1,-1,-5,4,-2,3
COc1cc2c(cc1NC(=O)Nc1ccccc1)oc1ccccc12,-30,-1,-8,35*,-4
COC(=O)[C@]12C[C@H](CC(=O)N3CCOCC3)C(=O)N(Cc3ccco3)C1=C[C@H](COCc1ccccc1)O[C@@H]2C,3,0,-2,3,/
O=[N+]([O-])c1c(Nc2ccc(O)cc2)cc(Cl)c2nonc12,25,77*,1,6,1
CCCC(=O)Nc1ccc(S(=O)(=O)Nc2nccs2)cc1,3,-2,0,1,-7
CCOC(=O)c1c(-c2ccc(OC)cc2)csc1NC(=O)CSc1nnc(C)c(=O)[nH]1,-22,1,-22,63*,-2
COc1ccc(OC)c(Nc2ccc(C(=O)O)cc2[N+](=O)[O-])c1,28,-1,3,5,4
COC(=O)[C@]12C[C@H](CC(=O)NCC34CC5CC(CC(C5)C3)C4)C(=O)N(CCc3ccc(OC)c(OC)c3)C1=C[C@H](C(C)(C)C)O[C@@H]2C,2,3,3,9,/
SMILES,ABHD4 inh,PRMT1 inh,SIAE primary,rCAG RNA binder,TCR CD3 inh
COc1cc(NC(=O)COC(=O)[C@@H]2CCCN2S(=O)(=O)c2ccc(Cl)cc2)cc(OC)c1OC,-3,2,18*,-4,3
CCc1ccc(C(=O)CSc2ncn[nH]2)cc1,4,23*,3,0,0
COC(=O)[C@H](C(C)C)N1Cc2nnn(Cc3ccccc3)c2-c2cc(F)ccc2S1(=O)=O,1,0,-1,-1,/
C=CC1=C(C(=O)O)N2C(=O)C(NC(=O)Cc3ccccc3)C2SC1 (stereo unspecified),2,17,1,8,0
Cc1[nH][nH]c(=O)c1C(c1ccc(-c2ccc(Cl)c(Cl)c2)o1)c1c(C)[nH][nH]c1=O,17,13,21*,38*,1
Cc1nc2sc(C(N)=O)c(N)c2c2c1CCCC2,1,1,5,-2,0
Cc1ccc(OCC(C)CN2CCC(C(O)(c3ccccc3)c3ccccc3)CC2)cc1 (stereo unspecified),3,-4,1,2,/
CCC(c1nnc(SCC(=O)NCCc2ccc(Cl)cc2Cl)o1)N(C)C (stereo unspecified),3,21*,0,-7,-11
O=C1CC(SCc2nc3ccccc3[nH]2)C(=O)N1c1cccc(Cl)c1 (stereo unspecified),-14,31*,-14,16,-7
CCOC(=O)c1c(S(=O)(=O)N2CCCC2)c(C)n(C)c1C,-1,22*,2,2,8
O=C(NNc1c2ccccc2nc2ccccc12)c1ccccc1Cl,8,-7,8,12,8
Cc1ccc(C2=Nc3ccccc3SC(c3cccc([N+](=O)[O-])c3)C2)cc1 (stereo unspecified),5,76*,5,-3,-3
Cc1nc2ccc(S(=O)(=O)NCC(=O)NCc3ccc(F)cc3)cc2s1,0,5,0,6,/
Cc1cc(=O)oc2c3c(ccc12)OC/C3=N/N,26,14,-7,41*,22*
COc1cc(NS(=O)(=O)c2ccc(NC(=O)/C(=C\c3ccccc3OC)NC(=O)c3ccccc3)cc2)nc(OC)n1,-6,1,-13,63*,9
C=CCN(C(=O)[C@@H](C)[C@@H](O)c1ccc2ccccc2c1)c1ccccc1,-4,3,-3,1,/
Cc1cc(N2C(=O)C(O)=C(C(=O)c3cc4ccccc4o3)C2c2ccc(Br)cc2)no1 (stereo unspecified),-11,4,0,34,-3
COC(=O)c1cc(NC(=O)NC2CCCCN(Cc3cccc(Cl)c3)C2=O)cc(C(=O)OC)c1 (stereo unspecified),2,-1,2,8,/
O=C(O)CN1C(=O)/C(=C/c2ccsc2)SC1=S,-3,8,1,2,2
CCC(=O)OCOc1ccc(/C=C2/CCC(CN(C)C)C2=O)cc1 (stereo unspecified),-7,37*,-15,7,6
